The list is not random: actives were taken first. Their share in the collection is about 2.4%.
LMPTP block = blocks human LMPTP phosphatase; inhibition, % at 20 µM; actives 0.22% (n = 360,000); P24666; recombinant LMPTP-A, OMFP fluorogenic substrate, fluorescence intensity;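 active = compounds that cut the enzyme signal by at least half of the control window in the single-dose screen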
Target sequence (P24666 whole entry, looked up): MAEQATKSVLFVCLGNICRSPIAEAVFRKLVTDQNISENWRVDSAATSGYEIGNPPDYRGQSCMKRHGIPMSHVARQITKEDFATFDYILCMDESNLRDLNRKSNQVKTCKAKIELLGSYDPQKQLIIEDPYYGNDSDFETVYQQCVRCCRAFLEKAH
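Test system: LMPTP-A phosphatase enzyme. Amount: LMPTP-A at 0.625 nM final in the reaction. Reagent: OMFP substrate, 400 µM final. Times: 50 min at room temperature. Signal: endpoint fluorescence intensity from OMFP dephosphorylation. Read-out basis: % inhibition. Benchmarks: no-enzyme and uninhibited controls.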
Scp1 inh = Scp-1 (human) phosphatase inhibition; Recombinant Scp1, phosphopeptide, malachite green phosphate absorbance; inhibition, % at 20 µM; actives 0.88% (n = 340,000);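 active = inhibition above about 50% at 20 µM, limit read from the data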
Target sequence (Q9GZU7 76-261 limits assumed): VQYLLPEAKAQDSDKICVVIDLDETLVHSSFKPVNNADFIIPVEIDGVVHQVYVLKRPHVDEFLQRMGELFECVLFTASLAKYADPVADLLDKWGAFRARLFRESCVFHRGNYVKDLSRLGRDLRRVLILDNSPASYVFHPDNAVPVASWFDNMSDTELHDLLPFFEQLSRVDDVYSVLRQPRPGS
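Material: truncated SCP-1 phosphatase (76-261aa) / Buffer or medium: 50 mM Tris acetate pH 5.5, 0.005% Tween-20, 10 mM MgCl2 / Compound dosing: one concentration, 20 µM, with 1.0% DMSO / Incubation: 45 min room-temperature reaction, 5 min colour, 30 min stabiliser / Detection: colorimetric free-phosphate detection, absorbance 630 nm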
NadD inh = blocks S. aureus nicotinate mononucleotide adenylyltransferase. purified NadD enzyme, colorimetric absorbance read-out. inhibition, % at 20 µM. actives 0.78% (n = 360,000); in the data active = inhibition above about 26%
STEP inh = blocks human striatal-enriched tyrosine phosphatase | P54829 | recombinant STEP, OMFP fluorogenic substrate, fluorescence | inhibition, % at 20 µM | actives 0.25% (n = 360,000) | AID 588621;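 active = inhibition at 20 µM, scaled per plate between control wells, above about 37%, limit read from the data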
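Material: STEP (striatal-enriched tyrosine phosphatase) enzyme, cell-free | Medium: 50 mM Bis-Tris pH 6.0 with 2.5 mM DTT and 0.005% Tween 20 | Read-out: Percent inhibition scaled to no-enzyme and uninhibited-enzyme controls, plate-pattern corrected | Signal: Fluorescence read at 480 nm ex / 540 nm em | Times: 20 min reaction, room temperature, in the dark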
DNMT1 inh = blocks human DNA methyltransferase DNMT1; actives 0.83% (n = 360,000); inhibition (reported as % activation of signal), % at 10 µM; DNMT1 molecular beacon, Hinp1I cleavage, fluorescence; P26358; in the data active = inhibition above about 50%
SUMO1-SIM PPI = alters human SUMO1 binding to SIM partners; P63165; SUMO1 binding to a labelled peptide, TR-FRET, 1 h; inhibition, % at 20 µM; actives 0.33% (n = 360,000); in the data active = inhibition above about 37%
Target sequence (P63165 whole entry, looked up): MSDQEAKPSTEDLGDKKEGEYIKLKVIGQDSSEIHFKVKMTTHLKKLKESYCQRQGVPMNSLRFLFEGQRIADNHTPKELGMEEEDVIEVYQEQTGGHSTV
Scp-1 conf = Scp-1 (human) inhibition, single-dose confirmed; shares compounds with Scp1 inh; recombinant SCP-1 catalytic domain, phosphate release, malachite green absorbance; inhibition, % at 20 µM; actives 61% (n = 2,500)
Scp-1 MG ctr = counter-screen for Scp-1 inhibitors: colorimetric interference | shares compounds with Scp1 inh | Colorimetric interference counterscreen, malachite green absorbance 630 nm | apparent inhibition (interference), % at 20 µM | 2,500 tested, under 10 active | AID 540313;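 note: compounds added after enzyme reaction finished so only phosphate colour detection is probed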
Scp1 DSF = validation of human Scp-1 inhibitors by thermal shift binding; shares compounds with Scp1 inh; Recombinant SCP1, Sypro Orange thermal shift Tm; thermal shift relative to vanadate control, % at 40 µM; actives 25% (n = 1,500); AID 540329;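 active = substances whose mean melting-temperature shift, as a percentage of the reference inhibitor's shift, reaches about 5.3%, limit read from the data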
A number is an active result; i = inactive; nt = no result shown.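 Rule for the calls, unless noted: active = inhibition of at least 30% at 20 µM; inactive = the rest.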

SMILES	LMPTP block	Scp1 inh	NadD inh	STEP inh	DNMT1 inh	SUMO1-SIM PPI	Scp-1 conf	Scp-1 MG ctr	Scp1 DSF
Nc1cc(C(=O)OCC(=O)c2ccc(CC(=O)N3CCOCC3)s2)ccc1Cl	i	54	i	i	i	i	39	i	6.2
CC(C)Oc1ccc(CNS(=O)(=O)c2csc(C(N)=O)c2)cc1	i	i	i	i	i	i	i	i	nt
C/C(N)=C(/C#N)C(=O)CSc1nc2ccccc2[nH]1	i	69.2	i	i	i	i	51.3	i	i
CCC1=NN2C(=N)/C(=C\c3ccc(OCCOc4ccc(NC(C)=O)cc4)c(OC)c3)C(=O)N=C2S1	i	i	i	i	i	i	nt	nt	nt
CC(Oc1cccc(Cl)c1)C(=O)Nc1cc(=O)n(C)c(=O)n1C (stereo not given)	i	i	i	i	i	i	i	i	nt
O=C1NN(c2ccccc2)C(=O)C1=Cc1ccccc1O	i	nt	i	i	i	i	nt	nt	nt
Cc1c(Br)c([N+](=O)[O-])nn1CC(=O)NCc1ccccc1	i	i	i	i	i	i	nt	nt	nt
CCOC(=O)C1C(=O)C(=O)N(C(C)C)C1C(=O)OCC (stereo not given)	i	i	i	i	i	i	nt	nt	nt
O=C(CN1C(=O)CCSc2ccc(S(=O)(=O)N3CCOCC3)cc21)Nc1ccccc1Cl	i	61	i	i	i	i	46	i	i
COc1ccc([N+](=O)[O-])cc1NC(=O)c1ccco1	i	i	i	i	i	i	nt	nt	nt
O=c1[nH]c(C2CCN(S(=O)(=O)c3ccccc3)CC2)nc2c1nnn2Cc1c(F)cccc1Cl	i	i	i	i	i	i	nt	nt	nt
Cc1cc(C(=O)OCC(=O)NC2CCCC2)c2ccccc2n1	i	i	i	i	i	i	nt	nt	nt
O=C(C1COc2ccccc2O1)N1CCN(c2ccc(C(F)(F)F)cn2)CC1 (stereo not given)	i	87	i	i	i	i	i	i	nt
O=C1NC(c2ccccc2)=C(c2ccc3ccccc3n2)C(c2ccccc2)N1 (stereo not given)	i	58.9	i	i	i	i	i	i	nt
Cc1ccc(C(=O)Oc2cccc(NC(=O)c3ccco3)c2)cc1S(=O)(=O)N1CCC(C)CC1	i	54	i	i	i	i	i	i	nt
O=C(NCc1cccc(F)c1)C1CCC(=O)N(CCc2cccc(F)c2)C1 (stereo not given)	i	i	i	i	i	i	nt	nt	nt
O=C(N/N=C/c1cc2ccccc2nc1Cl)/C(=C/c1cccs1)NC(=O)c1ccccc1	i	98.7	i	i	i	i	34.8	i	i
CCOC(=O)c1ccccc1NC(=O)COC(=O)c1ccccc1C(=O)N(C)c1ccccc1	i	i	i	i	i	i	nt	nt	nt
Cc1nc(C(F)(F)F)ccc1C(=O)N1CCCC(C)(C(=O)O)C1 (stereo not given)	i	nt	i	i	i	i	nt	nt	nt
CCOc1ccccc1-c1nc2c(s1)CCc1onc(-c3ccc(OC)cc3)c1-2	i	81	i	i	i	i	i	i	nt
N#CCC(=O)Nc1ccc(C(=O)OCC(=O)N2CCN(C(=O)c3ccco3)CC2)cc1	i	90.4	i	i	i	i	63.9	i	i
O=C(Nc1ccc(S(=O)(=O)NC2=NCCCCC2)cc1)c1cccc(S(=O)(=O)N2CCOCC2)c1	57	50	i	i	i	i	i	i	nt
CCOc1ccc(N2C(=O)CC(N(CCc3ccc(OC)c(OC)c3)C(=O)/C=C/C(=O)O)C2=O)cc1 (stereo not given)	i	i	i	i	i	i	nt	nt	nt
Nc1nnc(SCC(=O)OCc2ccc(F)cc2)s1	i	i	i	i	i	i	nt	nt	nt
Cc1cccc(NC(=O)Oc2ccc(Cl)c3cccnc23)c1	i	nt	i	i	i	i	nt	nt	nt
SMILES	LMPTP block	Scp1 inh	NadD inh	STEP inh	DNMT1 inh	SUMO1-SIM PPI	Scp-1 conf	Scp-1 MG ctr	Scp1 DSF
COc1ccc(C(=O)O/N=C2\C(=O)N(C)c3ccccc32)cc1	i	52	i	i	i	i	i	i	nt
O=c1oc2cc(O)c(Cl)cc2c2ccccc12	i	i	i	i	i	i	nt	nt	nt
CCOC(=O)N1CCN(c2ccncc2S(=O)(=O)N2CCCCC2)CC1	i	i	i	i	i	i	nt	nt	nt
O=C(NCc1cccnc1)c1ccc(Br)o1	i	i	i	i	i	i	nt	nt	nt
COc1ccccc1NC(=O)Cn1c(O)c(N=NC(=O)c2ccccc2O)c2ccccc21	60	94	i	55	i	i	90	i	i
CC(=O)C1CCC2C3CCC4=CC(=O)C=CC4(C)C3C(=O)CC12C (stereo not given)	i	i	i	i	i	i	nt	nt	nt
O=C1CC(C(=O)Nc2ccc(O)c(C(=O)O)c2)C(c2ccccc2)O1 (stereo not given)	i	51.0	i	i	i	i	30.5	i	i
CCC1N=C(SC)NC(C)=C1C(=O)c1ccccc1 (stereo not given)	i	96	i	i	i	i	i	i	nt
CCOc1ccccc1NC(=O)Nc1cc(S(=O)(=O)N(C)C)ccc1C	i	73	i	i	i	i	i	i	nt
C[C@@H]1CN([C@@H](C)CO)C(=O)c2cc(NS(C)(=O)=O)ccc2O[C@@H]1CN(C)S(=O)(=O)c1ccccc1	i	50	i	i	i	i	i	i	nt
O=C(Nc1ccc2c(c1)C(=O)NC2=O)c1ccc(Cl)s1	i	85.3	i	i	i	i	i	i	nt
Cn1cccc/c1=N\c1cccc[n+]1C	i	107	i	i	i	i	i	i	nt
C[N+]1=C2CCCCCN2C(O)(c2ccccc2)C1 (stereo not given)	i	96.2	i	i	i	i	94.3	i	i
C[C@H](CO)N1C[C@H](C)[C@@H](CN(C)CC2CCCCC2)Oc2c(NS(=O)(=O)c3cn(C)cn3)cccc2C1=O	i	59.4	i	i	i	i	i	i	nt
S=c1nc(C2CC2)n(-c2ccccc2)[nH]1	i	i	i	i	i	i	nt	nt	nt
Nc1ccc(-c2ccc(N)c([N+](=O)[O-])c2)cc1[N+](=O)[O-]	i	i	i	i	i	i	nt	nt	nt
Cc1cc(C(F)F)n2nc(C(=O)Nc3sc4c(c3C(N)=O)CCC4)nc2n1	i	61.0	i	i	i	i	55.0	i	i
COc1ccc(CNC(=O)CCCn2nc(C)c([N+](=O)[O-])c2C)cc1OC	i	i	i	i	i	i	nt	nt	nt
CC(C)c1ccc(/C=C2\SC(=O)N(CC(=O)NC3C=CS(=O)(=O)C3)C2=O)cc1 (stereo not given)	i	56.6	i	i	i	i	53.5	i	i

High-throughput results deposited in PubChem by Sanford-Burnham Center for Chemical Genomics.
